Shown are actives, neighbours in structure and some others; about 3.9% of the full set was active somewhere.
TAAR1 antagonist: antagonists of human TAAR1. Q96RJ0. CHO RD-HGA16 TAAR1, Fluo-8 calcium fluorescence, antagonist. inhibition, % at 3 µM. 360,000 compounds, 1.5% hits. AID 624466;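 active = inhibition above a per-plate cutoff, the mean inhibition of test compounds on that plate plus 3 SD, cut at about 49% in these data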
Target sequence (Q96RJ0 whole entry, looked up): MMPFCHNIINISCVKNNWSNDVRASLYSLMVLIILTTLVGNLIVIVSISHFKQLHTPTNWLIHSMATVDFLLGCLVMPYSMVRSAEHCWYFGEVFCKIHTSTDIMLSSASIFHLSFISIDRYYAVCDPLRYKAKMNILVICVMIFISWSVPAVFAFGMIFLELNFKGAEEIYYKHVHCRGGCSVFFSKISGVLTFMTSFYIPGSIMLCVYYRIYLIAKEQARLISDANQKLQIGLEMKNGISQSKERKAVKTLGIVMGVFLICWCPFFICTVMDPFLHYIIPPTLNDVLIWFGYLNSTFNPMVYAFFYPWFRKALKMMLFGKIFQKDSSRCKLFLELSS
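Test system – hTAAR1-expressing CHO RD-HGA16 cells, Gα16-coupled · Reagent – β-PEA at EC80 concentration, post-compound challenge · Compound dosing – 3 µM, single point · Timing – 140 s kinetic read after compound, 140 s after agonist · Detection – Fluo-8 intracellular calcium dye fluorescence, real-time kinetic reads · Control set – DMSO and EC80 PEA controls · Repeats – n of 1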
CRFR2-BP ag: CRF-BP/CRF-R2 complex agonism; activation, % at 13.2 µM; AID 588473; 350,000 compounds, 0.46% hits; HEK293 CRF-R2/CRF-BP, calcium dye fluorescence (FLIPR); percent of saturating CRF peptide response;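 active = activation of at least 50%, plus an integration ratio under a set limit after plate pattern correction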
ANO1 block: inhibitors of mouse TMEM16A calcium-activated chloride channel; HEK293 TMEM16A/YFP iodide influx fluorescence, ionomycin; normalized B-score (activity score, 25-100; higher = stronger inhibition) at 10 µM; 310,000 compounds, 1.2% hits;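 active = ratio plate-corrected score three or more library SD toward inhibition, starting fluorescence score within five deviations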;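 also: score derived from kinetic fluorescence span divided by baseline fluorescence per well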
TAAR1 agonist: human TAAR1 agonism. Q96RJ0. CHO RD-HGA16 TAAR1, Fluo-8 calcium fluorescence; vehicle wells 0%, saturating PEA agonist 100%. activation, % at 3 µM. 360,000 compounds, 0.99% hits;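 active = activation above the mean activation of all test compounds in the run plus 3 SD, cut at about 38% in these data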
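Benchmarks: low control DMSO, high control PEA (EC100); System: CHO RD-HGA16 cells carrying human TAAR1 plus Gα16; Detection: Fluo-8 fluorescence, 5 s baseline then 140 s kinetic read; Schedule: 17-24 h plating, Fluo-8 75 min 37 °C, 30 min RT; Read-out basis: % activation from peak over basal fluorescence ratio, DMSO-to-PEA scaled.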
TMEM16A act: activators or potentiators of mouse TMEM16A chloride channel; Q8BHY3; HEK293 TMEM16A/YFP-H148Q/I152L, iodide quench fluorescence; active compounds read low; B-score at 10 µM; 340,000 compounds, 0.3% hits;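 active = fluorescence-ratio B-score plate-corrected deviation score at least 3 library SD below zero, with starting fluorescence score within 5 deviations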;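 also: channel opened by trigger with iodide after compound preincubation; score built on the fluorescence ratio of max minus min over baseline; more negative score means more quench and so TMEM16A activation or potentiation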
CRFBP-R2 block: blocks CRF-induced signaling of the CRF-BP/CRF-R2 complex; 350,000 compounds, 0.59% hits; inhibition, % at 11.8 µM; AID 588475; HEK293 CRF-R2/CRF-BP, CRF-induced calcium fluorescence;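 active = inhibition of the ligand-induced calcium signal above about 50% at the single tested concentration, limit read from the data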
Of the large screens only hits and unclear results are named; the others gave an inactive call; ! = not confirmed by another sample.

O=C(OCn1nnc2ccccc2c1=O)c1cccnc1Cl	ANO1 block 100
CN(C)CCCN(C(=O)COc1ccc(Cl)cc1)c1nc2ccc(F)cc2s1	TAAR1 agonist 41
COc1ccccc1-c1nc2n(n1)C(c1ccc(Cl)cc1)C(C(N)=O)=C(C)N2 (configuration not stated)	none
COc1ccc(CN2C(=O)c3cccc4cccc(c34)C2c2nc3ccccc3[nH]2)cc1 (configuration not stated)	none (no result: CRFR2-BP ag, ANO1 block, TMEM16A act, CRFBP-R2 block)
Cc1c(Cl)ccc2c1NC(=O)C21NC(CCC(N)=O)[C@H]2C(=O)N(c3ccc(Cl)cc3)C(=O)[C@H]21 (some centres not stated)	CRFBP-R2 block 50
CC(=O)c1ccc(NC(=O)C[n+]2cccc(C)c2)cc1	none
COc1ccccc1C1=CC(=O)C[C@H](c2ccc(Cl)cc2)C1	TAAR1 antagonist 50 (no result: ANO1 block)
Cc1[nH]c2ccccc2c1C(=O)C(=O)N1CCN(c2ccccc2Cl)CC1	none
Cc1ccc(S(=O)(=O)Nc2cc(C(F)(F)F)ccc2N2CCOCC2)c(C)c1	TMEM16A act -14
O=C(Cc1ccccc1)NNC(=O)c1ccc(NC(=O)c2ccccc2)cc1	none
CC1CCN(C(=O)Cn2nnc(-c3ccc([N+](=O)[O-])cc3)n2)CC1	none
CCC(C(=O)OC)n1cnc2c(cnn2-c2ccc(Cl)cc2)c1=O (configuration not stated)	TAAR1 antagonist 49
COc1ccccc1OCC(=O)NCC1CCCN(C(=O)c2ccccc2SC)C1 (configuration not stated)	none
CC1(C)CCN2CCC(C)(C)c3c(O)ccc1c32	CRFR2-BP ag 117.8
Cc1c(C(=O)Nc2cccc([N+](=O)[O-])c2)sc2ncn(CC(=O)N3CCOCC3)c(=O)c12	CRFBP-R2 block 87
CN(C)c1ccc(C=NN2C(=O)CSC2=S)c(Cl)c1	CRFR2-BP ag 50 (no result: ANO1 block, TMEM16A act)
CCCNC(=O)C[C@@H]1C[C@H]2c3cc(NC(=O)c4ccc5c(c4)OCO5)ccc3O[C@H]2[C@@H](CO)O1	none (no result: ANO1 block, TMEM16A act)
COC(=O)C1(Cc2cc(-c3ccc(OC)cc3OC)no2)CCN(C(=O)OC(C)(C)C)CC1	ANO1 block 25
Cc1cccc(OCC(=O)Nc2nc3ccc([N+](=O)[O-])cc3s2)c1C	none
COc1ccc(C(=O)NCC2CCCCC2)cc1S(=O)(=O)N1CCOCC1	none (no result: ANO1 block)
CCCC(=O)Nc1ccc(Cl)c(NC(=S)NC(=O)C(C)C)c1	none
Cn1cccc1/C=N/n1c(-c2ccc(C(C)(C)C)cc2)n[nH]c1=S	TAAR1 antagonist 52
Cc1ccc(OCC(=O)N2CCc3ccccc3C2)c(C)c1	TAAR1 agonist 42
Cc1ccccc1Cn1c(=O)sc2ccccc2c1=O	CRFBP-R2 block 56
CCCC1=NN2C(=N)/C(=C\c3cc(C)n(-c4cc(C)cc(C)c4)c3C)C(=O)N=C2S1	TAAR1 antagonist 53, CRFR2-BP ag 51, TAAR1 agonist 42
COc1cc(S(=O)(=O)N2CCOCC2)cc(C(=O)OCC(=O)NCc2ccco2)c1OC	none (no result: ANO1 block)
O=C(N/N=C/c1cccnc1)c1ccc(NC(=O)c2ccccc2Cl)cc1	TAAR1 antagonist 50
COc1ccc2ccccc2c1/C=N/NC(=S)NCCN1CCOCC1	TMEM16A act -29
Cc1cc(C)cc(N(C(=O)c2nsc(Cl)c2Cl)C(C(=O)NC2CCCC2)c2ccc(O)cc2)c1 (configuration not stated)	CRFBP-R2 block 72.7
O=C(CN(Cc1ccco1)C(=O)c1cccc(F)c1)Nc1ccccc1C(F)(F)F	none (no result: ANO1 block)
CCc1c(C)sc2nc(C(C)C)nc(SCC(=O)N3CCc4ccccc4C3)c12	ANO1 block 100 (no result: TMEM16A act)
O=C1CCCC2=C1C1c3ccccc3C(=O)N1c1ccc(C(=O)c3ccccc3)cc1N2 (configuration not stated)	TAAR1 antagonist 49
CCCCC(=O)NC(c1ccc([N+](=O)[O-])cc1)c1c(O)ccc2ccccc12 (configuration not stated)	ANO1 block 100
CCOc1ccccc1NC(=O)N1CCc2ccccc2C1	TAAR1 agonist 41
Cc1ccc(S(=O)(=O)Oc2ccccc2-c2ccccc2)cc1	TMEM16A act -5.36 (no result: ANO1 block)
O=C(CC(CC(=O)c1ccccc1)c1ccncc1)c1ccccc1	CRFBP-R2 block 86 (no result: ANO1 block)
O=C(NCc1cccc(C(F)(F)F)c1)c1cccc2c1C(=O)c1ccc(N3CCC(Cc4ccccc4)CC3)cc1S2(=O)=O	CRFR2-BP ag 67 (no result: TAAR1 antagonist, ANO1 block, TAAR1 agonist)
CCC(=O)Nc1ccc(N2CCN(C(=O)c3cccs3)CC2)cc1	none
CCNC(=S)NNC(=O)c1ccc(OC)cc1	none
C[C@H](CO)N1C[C@H](C)[C@@H](CN(C)Cc2ccc(Cl)c(Cl)c2)Oc2c(NC(=O)Cc3ccccc3)cccc2C1=O	TAAR1 antagonist 71 (no result: ANO1 block)
OC(CN1CCN(c2ccccc2F)CC1)c1ccc(F)cc1 (configuration not stated)	none
O=C(CCl)Nc1ncc(S(=O)(=O)c2ccc([N+](=O)[O-])cc2)s1	none (no result: ANO1 block)
O=C(C1=C[C@@H](c2csc3ccccc23)C[C@@H](OCCCCO)O1)N1CCN(Cc2ccc3c(c2)OCO3)CC1	none
C#CCOCCOCCOCCNc1nc(N2CCN(C(=O)CCCCCCCCCCNC(=O)Cn3cc(CCCCCN)nn3)CC2)nc(N2CCN(C(=O)CCCCCCCCCCNC(=O)[C@@H](CCSC)n3cc(CCO)nn3)CC2)n1	TMEM16A act -4.6 (no result: TAAR1 antagonist, TAAR1 agonist)
CCOC(=O)CCCCC1C(CCCC(=O)OCC)C=NN1C (configuration not stated)	none (no result: ANO1 block)
O=C(COc1ccccc1F)Nc1ccc(S(=O)(=O)Nc2nccs2)cc1	none
CC(=O)c1ccc(NC(=S)NC(C)c2ccc(Cl)cc2Cl)cc1 (configuration not stated)	ANO1 block 100, TAAR1 agonist 41.5
CC1(C2CC2)NC(=O)N(CC(=O)Nc2ccccc2F)C1=O (configuration not stated)	CRFBP-R2 block 54 (no result: ANO1 block)
COc1ccccc1-c1nc2cc(Cl)ccc2c(=O)n1O	none
CCOC(=O)c1c(NC(=O)c2cc(C(C)C)on2)sc(C(C)=O)c1C	TMEM16A act -12
COc1cccc(C(=O)Nc2nc(-c3ccc(S(=O)(=O)N4CCOCC4)cc3)cs2)c1	TAAR1 antagonist 50
COc1ccc(NC(=O)C2(C)Cc3c(-c4cccc(C(N)=O)c4)ccnc3O2)cc1OC (configuration not stated)	none (no result: CRFR2-BP ag, ANO1 block, TMEM16A act, CRFBP-R2 block)
CCOC(=O)C1=C(C)NC(SCC(=O)OC)=C(C#N)C1c1ccc(C(=O)OC)cc1 (configuration not stated)	CRFBP-R2 block 55!
S=C(NCCc1ccccc1)N1CCC2CC1c1c(Cl)cccc12 (configuration not stated)	CRFBP-R2 block 51.4 (no result: ANO1 block, TMEM16A act)

Bioassay records deposited in PubChem by several laboratories.
